Data: PubChem BioAssay
Unmarked numbers belong to inactive results. Records with an inconclusive call do not appear. Activity calls are given as the source filed them.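 The calls were made as follows, unless noted: active = viability at or below 27.92% in each of two runs, the all-compound median minus 4 SD; inconclusive = no clear call, values can overlap the other calls; inactive = the rest.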

Legend:
[1] = OD615 S. cerevisiae growth inhibition, permissive medium, pilot counter-assay, permissive growth control for S. cerevisiae lifespan shortening project (AID 705;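 active = growth inhibition above 25% in both replicates, a cutoff set 3 SD above the mean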); details: OD615, 24 h, at 10 µM, stronger effect = higher value
Outline: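 assay system = Saccharomyces cerevisiae strain carrying genetically modified DeaD replicative-lifespan system | technique = absorbance (optical density) at 615 nm | buffer or medium = permissive raffinose/galactose medium | timing = cells pre-grown 4 h, then 24 h compound exposure, 30 °C humidified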

[2] = Restrictive medium S. cerevisiae growth inhibition, OD615, pilot screen of yeast lifespan reduction project, restrictive growth control (AID 706;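 active = growth inhibition above a set limit, 3 SD over mean compound inhibition, in both replicates, cut at about 43% in these data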;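 also: modified DeaD lifespan yeast strain shifted to restrictive glucose medium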); details: OD615, 48 h, at 10 µM, stronger effect = higher value
Outline: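 System: modified S. cerevisiae. Buffer or medium: CSMM-D glucose medium. Incubation: 4 h pre-growth plus 48 h compound exposure, 30 °C. Detection: absorbance (optical density) measured at 615 nm.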

[3] = viability gain of MRP-1-high H69AR cells under doxorubicin, pilot screen, MRP-1 activator project, CellTiter-Glo, duplicate (AID 807;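 active = viability increase at or above a cutoff of the median across tested compounds plus 3 SD, cut at about 8.5% in these data, passing the limit was not always enough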;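 also: compound pretreatment 18-22 h then 72 h combined with doxorubicin; 0% = doxorubicin alone and 100% = vehicle without doxorubicin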); details: H69AR viability with doxorubicin, CellTiter-Glo luminescence; at 10 µM; stronger effect = higher value
[4] = growth suppression of beta-catenin knockout HCT116, pilot screen, human colon tumor cells (AID 823;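 active = cell viability at or below a set limit in both duplicate runs, the limit being the all-compound median minus 4 SD, cut at about 23% in these data, passing the limit was not always enough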;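 also: 0% = wells killed by 20 µM Hyamine and 100% = untreated DMSO cell wells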); details: CellTiter-Glo, 60 h, at 10 µM, stronger effect = lower value
[5] = growth suppression of PTEN-deleted HCT116, pilot screen, cell-based, HCT116 clonal line, CellTiter-Glo (AID 824); details: 60 h, at 10 µM, stronger effect = lower value;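 also: 0% = 20 µM Hyamine control and 100% = vehicle cell control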
[6] = inhibitors of the yeast RAM network, pilot screen, dse1pr::URA3 reporter, 5-FOA selection (AID 869;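 active = inhibition over a set limit, the all-compound mean plus 3 SD, in both replicate runs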;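 also: 0% = DMSO wells with no growth and 100% = 10 µM 1-NA-PP1 with full growth; RAM network block rescues cells from 5-FOA so hits raise OD615 growth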); details: S. cerevisiae dse1pr::URA3 5-FOA growth, OD615, 2 d; at 10 µM; stronger effect = higher value; strain carries analog-sensitive mutant Cbk1 kinase
[7] = RAM signaling pathway blockade in yeast – S. cerevisiae, Pdr1DBD-CYC8 efflux-inhibited sensitized strain, primary screen (AID 1298;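 active = RAM network inhibition above 8.4% in each of two replicates, 3 SD over the compound average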;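 also: 0% = DMSO untreated cells without growth and 100% = 10 µM 1-NA-PP1 full growth; higher means more yeast growth rescued from 5-FOA killing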); details: S. cerevisiae cbk1-as DSE1-URA3 strain, 5-FOA growth OD615, 2 d; at 50 µM; stronger effect = higher value

SMILES | growth inhibition [1] [%] | growth inhibition [2] | viability increase [3] [%] | viability [4] | viability [5] | inhibition [6] [%] | RAM network inhibition [7] [%]
Cn1c(=O)oc2cc(S(=O)(=O)N3CCCC(C(=O)N4CCc5ccccc5C4)C3)ccc21 (stereo not drawn) | 1.16 | -8.79% | -2.62 | 87.8% | 84.9% | 1.8 | -0.89
CN1CCc2c(sc3c2C(=O)NC(c2ccc(-c4cccc(Cl)c4)o2)N3)C1 (stereo not drawn) | 5 | 3.19% | -1.49 | 97.6% | 87.7% | 1.89 | 2.2
CC1(C)Cc2c(C#N)c(N)sc(=S)c2CO1 | 21.9 | 67% (active) | -1.77 | 101% | 106% | 1.27 | 2.98
O=C(NCc1ccccn1)C1CCC(=O)N1C1CCCC1 (stereo not drawn) | -0.9 | 3.94% | -0.45 | 98.2% | 98% | 1.67 | 4.67
COc1ccc(N(CC(=O)Nc2cccc(SC)c2)S(C)(=O)=O)cc1Cl | -4.88 | -9.05% | -6.18 | 77.7% | 80.6% | 0.975 | 3.03
CC(C)Sc1nnc(Cn2c(=O)sc3ccccc32)n1-c1ccccc1 | 1.75 | -10.2% | -0.05 | 87.1% | 86.5% | -0.63 | 5.84
Cc1ccc(S(=O)(=O)CCc2nc3ccccc3n2CCC#N)cc1 | 4.59 | 0.82% | -7.34 | 23.5% (active) | 18.7% (active) | 0.995 | 0.01
CCCN(CC1CC1)S(=O)(=O)c1ccc(S(N)(=O)=O)cc1 | -8.54 | 0.87% | -1.41 | 100% | 90.3% | 0.505 | 1.48
CCOc1cccc(N2C(=O)CC(NCc3ccc(S(N)(=O)=O)cc3)C2=O)c1 (stereo not drawn) | -14.7 | -1.03% | -1.3 | 101% | 94.7% | 0.44 | 2.35
CN(CP(=O)(O)C(O)c1ccccc1)S(C)(=O)=O (stereo not drawn) | -4.82 | -6.66% | 0.16 | 94.2% | 93.4% | 1.1 | 1.86
O=C(Nc1nccs1)c1cc(S(=O)(=O)N2CCCCC2)ccc1Cl | -6.76 | -16.1% | 0.46 | 99.7% | 88.6% | 1.89 | 4.88
CCCCNC(=O)c1ccc2c(c1)N(CC)C(=O)c1ccccc1S2(=O)=O | -1.9 | -1.83% | 0.81 | 93.8% | 87.3% | 0.255 | -2.03
COc1ccc(CC(=O)Nc2cc(=O)n(C)c(=O)n2C)cc1 | -5.75 | -4.35% | 0.44 | 102% | 91% | 1.85 | -2.12
O=C(CN1CCN(c2ncccn2)CC1)N1CCN(C(c2ccccc2)c2ccccc2)CC1 | -1.1 | -2.38% | -3.26 | 84.8% | 85% | 1.64 | 0.61
Cc1ccccc1N1C(=O)c2sc3nc4c(c(=O)n3c2C1=O)CCC4 | 4.62 | 25.2% | -4.72 | 97% | 96.8% | 1.5 | 2.56
COC(=O)c1ccc(COc2ccc3c(C)c(C)c(=O)oc3c2)o1 | -4.33 | -4.88% | -0.68 | 101% | 105% | 1.5 | 5.89
CC(C)N1C(=O)CCC1C(=O)N1CCN(c2ccccn2)CC1 (stereo not drawn) | -11.9 | -15.7% | 0.54 | 107% | 103% | 0.845 | 1.45
COc1ccc(-n2c(Cc3cccn3C)nnc2SCC(=O)Nc2ccccc2C)cc1 | -11.6 | 11.1% | -2.39 | 86% | 81.7% | 1.33 | 7.38
O=S(=O)(c1ccc(OCc2nc3ccccc3s2)c(Cl)c1)N1CCOCC1 | -7 | 9.42% | -0.83 | 91.5% | 88.6% | 1.26 | -0.57
Clc1ccc2nc3ccccn3c2c1 | -6.63 | -5.02% | -4.02 | 109% | 106% | 1.56 | 2.48
Cc1ccc(S(=O)(=O)NCC(=O)N2CCCCC2)cc1 | -11.1 | -11.9% | -1.13 | 97.8% | 102% | 0.465 | 1.88
Cc1cccc(Cn2c(SCCN3CCOCC3)nc3c2c(=O)n(C)c(=O)n3C)c1 | 1.68 | 1.63% | -2.36 | 103% | 91% | 0.9 | 5.93
CCC(=O)Nc1sc2c(c1C(N)=O)CCN(C(C)=O)C2 | -12.9 | -19.6% | -0.72 | 103% | 105% | 1.94 | 3.29
O=C(CCCCn1c(=O)[nH]c2ccccc2c1=O)NCCc1c[nH]c2ccccc12 | -16.7 | -25.8% | -4.05 | 93.5% | 93.7% | 0.945 | 4.06
Nc1cc(N)nc(SCCOc2ccccc2)n1 | -4.79 | -0.825% | 0.93 | 106% | 106% | 2.26 | 2.17
Cc1cc(/C=N/n2cnnc2)c(C)n1-c1ccc(C(=O)O)cc1 | 5.52 | -2.69% | 1.76 | 102% | 99% | 0.98 | 2.56
Cc1ccc(CNC(=O)c2cc3c(=O)n(C)c4ccccc4c3n2C)o1 | 1.32 | 0.445% | -4.08 | 106% | 104% | 2.61 | 4.84

SMILES | growth inhibition [1] [%] | growth inhibition [2] | viability increase [3] [%] | viability [4] | viability [5] | inhibition [6] [%] | RAM network inhibition [7] [%]
CCCC(=O)NC(C)c1nc2ccccc2n1C(C)C (stereo not drawn) | -10.7 | -16.6% | 0.47 | 97.5% | 91.2% | 0.475 | 2.52
Cc1ccc(N2C(=O)c3ccc(C(=O)N4CCN(c5ccccc5F)CC4)cc3C2=O)cc1 | -4.5 | -2.21% | -1.97 | 90.5% | 90% | 1.33 | 4.71
Cc1cc(N2CCN(C3CCCCC3)CC2)nc2cccc(O)c12 | -7.5 | -31.3% | -4 | 61% | 62.8% | 2.71 | 4.45
O=C(c1cc2ccccn2n1)N1CCN(Cc2ccccc2)CC1 | 1.21 | 7.58% | -0.74 | 104% | 87.7% | 0.99 | 2.76
O=C(CS(=O)(=O)c1cn(Cc2cccc(F)c2)c2ccccc12)N1CCOCC1 | -9.09 | -22% | -3.47 | 91.1% | 88.8% | 2.82 | 6
O=C(O)C1CCC(=O)N1C1c2ccccc2Oc2ccccc21 (stereo not drawn) | 4.23 | 4.63% | 0.41 | 96% | 98.9% | 0.57 | 5.25
O=C1OCc2cc(NC(=O)C3COc4ccccc4O3)ccc21 (stereo not drawn) | -17.8 | 10.7% | -0.17 | 103% | 93.3% | 1.29 | 10.9
Cc1ccc(-c2nc(CS(=O)CC(=O)NCc3ccccn3)c(C)o2)cc1 (stereo not drawn) | -5.48 | 7.86% | -1.49 | 92.2% | 90.7% | 0.745 | 1.38
NC(=O)c1ccc(N2CCCCC2)c(N2C(=O)C3C4C=CC(C4)C3C2=O)c1 (stereo not drawn) | 0.39 | -4.49% | -2.98 | 101% | 92.6% | 0.92 | 3.75
CC(=O)c1sc(NC(=O)c2ccccc2F)nc1C | -10.4 | -3.2% | -0.32 | 79% | 75.2% | 0.31 | 0.74
O=NC1=C(c2c(O)[nH]c3ccccc23)CCCC1 | -3.26 | -12% | -5.46 | 91% | 93.9% | 1.6 | 4.71
COCCN1C(=O)c2oc3ccccc3c(=O)c2C1c1ccc(OC)c(OC)c1 (stereo not drawn) | -24 | -16.9% | -1.75 | 107% | 95.1% | 0.865 | 4.46
Cc1ccc(F)c(NC=C2C(=O)OC(C)(C)OC2=O)c1 | -10.2 | -7.67% | 0.97 | 87.9% | 92.8% | 2.53 | 2.44
Clc1ccc(Cn2cc(/C=N/n3cnnc3)c3ccccc32)cc1 | 9.77 | 30.9% | -7.71 | 64.5% | 62.3% | 1.48 | 3
CC(=O)c1c(C)cc(C)c(CSc2nc(C)cc(=O)[nH]2)c1C | 2.49 | 19.8% | 0.08 | 83% | 74.2% | 0.245 | 2.49
O=C(O)c1cccc(-n2cnnn2)c1 | 1.37 | 1.52% | 0.82 | 104% | 101% | 1.06 | 4.03
COc1ccc(OC)c(-c2nc(C(N)=O)c3[nH]c(=O)n(-c4ccc(F)cc4)c3n2)c1 | -0.485 | -10.4% | -2.73 | 95.4% | 103% | 2.46 | 0.16
Cc1nc2ccc(S(=O)(=O)NC(C(=O)N3CCC(C)CC3)C(C)C)cc2s1 (stereo not drawn) | -13.4 | -2.64% | -2.02 | 93.9% | 89% | 2.38 | 2.55
Cc1cccn2c(=O)c3cc(C(=O)NCCN4CCOCC4)c(=N)n(CCc4ccccc4)c3nc12 | -0.895 | -4.73% | -5.8 | 5.75% (active) | 12.8% (active) | 1.02 | 2.73
CN(CCC#N)C(=O)Cn1nc(Cc2ccncc2)c2ccccc2c1=O | -2.53 | -1.35% | 0.95 | 102% | 95.6% | 0.515 | 0.16
CSc1nnc(Cn2c(=O)sc3ccccc32)n1-c1ccccc1C | -14.4 | -4% | -2.05 | 97.2% | 96.7% | 1.73 | 2.76
CCC(C)Sc1nc2c(cnn2-c2ccc(C)cc2)c(=O)[nH]1 (stereo not drawn) | -13 | -3.34% | -3.06 | 93.9% | 88.9% | 4.24 | 0.41
Cc1ccc(NC(=O)CNS(=O)(=O)c2cccs2)cc1F | -5.56 | -17.9% | 1.44 | 100% | 97.7% | 0.01 | -0.53
CN1CCN(CCCNC(=O)c2ccc(CS(=O)(=O)c3ccc(Br)cc3)o2)CC1 | -7.34 | -12.5% | -1.18 | 95.3% | 90.8% | 1.38 | -0.99
CC1CCCCN1C(=O)c1ccc(S(=O)(=O)N2CCCCC2C)cc1 (stereo not drawn) | -5.29 | -15.2% | -2.45 | 96.7% | 95.6% | 1.99 | 2.28
O=C(CN1C(=O)CCC1=O)Nc1nc2c(F)cc(F)cc2s1 | -23 | -18.8% | -0.91 | 99.4% | 92.5% | 1.6 | 1.49
COc1ccc(OCc2nnc3n2N=C(c2ccc(C)cc2)CS3)cc1 | -3.36 | -2.56% | 2.3 | 95.4% | 82.1% | 1.57 | 2.58
